ChEMBL document CHEMBL3124926, “Identification of highly efficacious glucocorticoid receptor agonists with a potential for reduced clinical bone side effects” (J Med Chem, 2014)

Columns and labels:
Glucocorticoid receptor [1] = target: T1, Glucocorticoid receptor (Homo sapiens, UniProt P04150); test: Competitive binding affinity to glucocorticoid receptor (unknown origin) expressed in baculovirus-infected cell system after 1 hr by fluorescence polarization assay in presence of tetramethylrhodamine-labeled dexamethasone
T1 sequence (P04150 whole entry): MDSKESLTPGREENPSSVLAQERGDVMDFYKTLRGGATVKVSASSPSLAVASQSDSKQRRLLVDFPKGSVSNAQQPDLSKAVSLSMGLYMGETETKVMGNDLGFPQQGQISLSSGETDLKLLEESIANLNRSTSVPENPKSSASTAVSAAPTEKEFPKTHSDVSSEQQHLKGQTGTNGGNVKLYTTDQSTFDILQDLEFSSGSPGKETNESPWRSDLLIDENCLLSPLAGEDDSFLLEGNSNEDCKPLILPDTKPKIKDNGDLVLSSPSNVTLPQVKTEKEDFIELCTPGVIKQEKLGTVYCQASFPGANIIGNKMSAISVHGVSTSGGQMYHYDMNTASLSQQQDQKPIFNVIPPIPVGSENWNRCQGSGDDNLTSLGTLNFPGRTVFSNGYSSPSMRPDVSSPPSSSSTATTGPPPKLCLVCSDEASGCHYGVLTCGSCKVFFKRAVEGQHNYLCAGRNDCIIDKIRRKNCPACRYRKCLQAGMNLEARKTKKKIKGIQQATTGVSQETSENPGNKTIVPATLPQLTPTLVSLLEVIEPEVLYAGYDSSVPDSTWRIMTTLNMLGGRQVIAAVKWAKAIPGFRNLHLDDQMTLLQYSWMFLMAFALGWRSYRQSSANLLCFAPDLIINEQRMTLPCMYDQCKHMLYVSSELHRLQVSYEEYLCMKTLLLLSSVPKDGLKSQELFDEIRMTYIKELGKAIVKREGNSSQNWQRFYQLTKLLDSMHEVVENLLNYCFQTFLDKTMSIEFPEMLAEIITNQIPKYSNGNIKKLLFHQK
In short: (§1)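 Lysates of baculovirus-infected insect cells co-expressing receptor with HSP-70, HSP-90 and p23 (GR diluted 300-fold, MR 17-fold). Probe 5 nM tetramethylrhodamine-dexamethasone in TES/KCl/molybdate/EDTA/CHAPS/glycerol/DTT buffer, pH 7.4, 1% DMSO. 1 h at room temperature in the dark; fluorescence polarization read (ex 550/em 580 nm). Background set with 2 μM dexamethasone. IC50 from duplicate 11-point curves, four-parameter fit, mean of at least two determinations.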

[2] = target: T2, Glucocorticoid receptor (Homo sapiens) (UniProt P04150); test: Agonist activity at glucocorticoid receptor in human HeLa cells transfected with luciferase gene linked to MMTV promoter assessed as induction of luciferase transactivation activity at 2 uM after 6 hrs by luminescence assay; type: cell-based
T2 sequence (whole entry): T1 sequence (P04150 whole entry)
In short: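 HeLa cells stably carrying an MMTV-luciferase construct, plated the day before at 25000/well in DMEM with 3% FBS. Medium replaced, then compound added (0.2% DMSO final); 1 μM dexamethasone wells = 100% induction, vehicle = background. Incubated 6 h at 37 °C, 5% CO2. Luminescence read after lysis; activation expressed as % of positive control. Top concentration 2 μM.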

[3] = target: T2, Glucocorticoid receptor (Homo sapiens); test: Transrepression activity at glucocorticoid receptor in human fibroblasts assessed as inhibition of IL-1-induced IL-6 production at 2 uM after 18 to 24 hrs relative to dexomethasone
In short: (§2)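 Human foreskin fibroblasts grown in Iscove's medium with 10% charcoal/dextran-treated FBS, plated at 20000/well two days before. Medium replaced, then compound (0.4% DMSO final) and recombinant human IL-1 (1 ng/mL final) added. 18–24 h at 37 °C; IL-6 in medium quantified by electrochemiluminescence, DELFIA or ELISA. IC50 by four-parameter fit of duplicate 11-point curves. Efficacy relative to dexamethasone (100%); top concentration 2 μM.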

Glucocorticoid receptor [4] = target: T1, Glucocorticoid receptor; test: Transrepression activity at glucocorticoid receptor in human fibroblasts assessed as inhibition of IL-1-induced IL-6 production after 18 to 24 hrs; in short: as §2
[5] = target: T3, Mineralocorticoid receptor (Homo sapiens, UniProt P08235); test: Competitive binding affinity to mineralocorticoid receptor (unknown origin) expressed in baculovirus-infected cell system after 1 hr by fluorescence polarization assay in presence of tetramethylrhodamine-labeled dexamethasone; in short: as §1
T3 sequence (P08235 whole entry): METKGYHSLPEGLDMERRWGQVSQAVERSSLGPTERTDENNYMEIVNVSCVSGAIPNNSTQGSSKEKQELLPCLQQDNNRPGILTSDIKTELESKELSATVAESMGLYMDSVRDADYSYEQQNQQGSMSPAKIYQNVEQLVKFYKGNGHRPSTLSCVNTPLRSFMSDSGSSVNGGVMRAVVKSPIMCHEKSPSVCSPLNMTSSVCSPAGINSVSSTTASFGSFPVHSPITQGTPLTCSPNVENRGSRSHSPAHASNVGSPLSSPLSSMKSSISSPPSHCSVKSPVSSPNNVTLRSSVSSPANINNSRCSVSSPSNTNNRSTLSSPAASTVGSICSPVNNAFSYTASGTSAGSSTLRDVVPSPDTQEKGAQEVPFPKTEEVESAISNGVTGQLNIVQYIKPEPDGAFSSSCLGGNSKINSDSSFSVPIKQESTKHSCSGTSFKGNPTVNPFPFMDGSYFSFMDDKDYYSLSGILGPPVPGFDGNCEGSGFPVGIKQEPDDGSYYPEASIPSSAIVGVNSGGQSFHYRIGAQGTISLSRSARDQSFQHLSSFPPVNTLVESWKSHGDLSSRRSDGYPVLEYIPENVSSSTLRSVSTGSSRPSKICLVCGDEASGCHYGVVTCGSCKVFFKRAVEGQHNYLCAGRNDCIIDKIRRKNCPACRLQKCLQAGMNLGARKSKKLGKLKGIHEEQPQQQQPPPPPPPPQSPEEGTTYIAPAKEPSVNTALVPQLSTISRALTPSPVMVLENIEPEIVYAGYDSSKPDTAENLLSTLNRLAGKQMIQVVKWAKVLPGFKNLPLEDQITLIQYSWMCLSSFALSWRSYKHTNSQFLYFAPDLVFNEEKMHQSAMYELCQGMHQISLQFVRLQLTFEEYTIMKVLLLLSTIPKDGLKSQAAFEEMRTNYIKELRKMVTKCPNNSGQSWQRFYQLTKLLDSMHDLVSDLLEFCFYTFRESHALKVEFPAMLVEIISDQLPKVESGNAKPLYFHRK

[6] = target: T2, Glucocorticoid receptor (Homo sapiens); test: Agonist activity at glucocorticoid receptor in human […] cells assessed as suppression of vitamin D-induced osteocalcin production at 2 uM after 48 hrs by Gla-type osteocalcin ELISA relative to dexomethasone; type: cell-based
In short: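 MG-63 human osteosarcoma cells plated at 20000/well in DMEM/F-12 with 1% charcoal-filtered FBS and 10 μg/mL vitamin C. Medium refreshed next day, then vitamin D (10 nM final) added with compound (2 × 10−6 to 10−10 M), duplicates. Incubated 48 h at 37 °C; supernatant osteocalcin measured by Gla-type ELISA. Vitamin D-only wells = 100%. Max efficacy at 2 μM is relative to dexamethasone (100%).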

Row | Compound | IC50 (Glucocorticoid receptor [1]) | Emax [2] | Emax [3] | IC50 (Glucocorticoid receptor [4]) | IC50 [5] | Emax [6]
1 | Cc1ccc(F)cc1C(C)(C)C[C@@](O)(Cc1cc2nnccc2[nH]1)C(F)(F)F | 5 nM | 0% | 86% | 9 nM | 260 nM | 34%
2 | Cc1ccc(F)cc1C(C)(C)C[C@@](O)(Cc1cc2ncncc2[nH]1)C(F)(F)F | 4 nM | 0% | 72% | 13 nM | 475 nM | 32%
3 | Cc1ccc(F)cc1C(C)(C)CC(O)(Cc1cc2nc(-c3ccccc3)ncc2[nH]1)C(F)(F)F (racemic) | 5 nM | 36% | 93% | 8 nM | 1900 nM | 72%
4 | Cc1ccc(F)cc1C(C)(C)CC(O)(Cc1cc2nc(-c3cccnc3)ncc2[nH]1)C(F)(F)F (racemic) | 5 nM | 32% | 92% | 12 nM | > 2000 nM | 74%
5 | Cc1ccc(F)cc1C(C)(C)CC(O)(Cc1cc2nc(N3CCS(=O)(=O)CC3)ncc2[nH]1)C(F)(F)F (racemic) | 8 nM | 22% | 84% | 19 nM | > 2000 nM | 80%
6 | CC(C)(CC(O)(Cc1cc2ncncc2[nH]1)C(F)(F)F)c1ccc(F)cc1O (racemic) | 5 nM | 22% | 86% | 9 nM | 1200 nM | 28%
7 | CC(C)(CC(O)(Cc1cc2ncncc2[nH]1)C(F)(F)F)c1cc(Cl)cc2c1OCC2 (racemic) | 5 nM | 12% | 87% | 13 nM | 340 nM | 35%
8 | Cc1ccc(F)cc1C(C)(C)CC(O)(Cc1cc2nnccc2[nH]1)C(F)(F)F (racemic) | 7 nM | 7% | 85% | 16 nM | 615 nM | 45%
9 | Cc1ccc(F)cc1C(C)(C)CC(O)(Cc1cc2cc(-c3ccccc3)nnc2[nH]1)C(F)(F)F (racemic) | 13 nM | 75% | – | 6 nM | > 2000 nM | 73%
10 | Cc1ccc(F)cc1C(C)(C)CC(O)(Cc1cc2ncncc2[nH]1)C(F)(F)F (racemic) | 8 nM | 0% | 74% | 19 nM | 855 nM | 32%
